Among the data in ChEMBL document CHEMBL1165925, “Identification of new non-carboxylic acid containing inhibitors of aldose reductase” (Bioorg Med Chem, 2010) are inhibition and IC50 values, retold here.

In assay [1] the target is Aldo-keto reductase family 1 member B1 (Bos taurus) (UniProt P16116). The experiment in a line: Inhibition of bovine lens aldose reductase at 25 uM. The essentials:
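Bovine lens enzyme was purified by DE-52 and Matrex Orange A chromatography. Assay used glyceraldehyde as substrate in 0.25 M sodium phosphate pH 6.8, with 0.38 M ammonium sulfate, 0.11 mM NADPH and 0.5 mM EDTA. Inhibitor was added in DMSO, final 1% v/v. Read-out is NADPH oxidation, given as percent inhibition at a single concentration.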

The target in assay [2] is Aldo-keto reductase family 1 member B1 (Bos taurus, UniProt P16116). The experiment in a line: Inhibition of bovine lens aldose reductase. Put shortly:
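Enzyme purified from bovine lens by DE-52 ion exchange then Matrex Orange A affinity chromatography (0.93 U/mg) and kept at 4 °C in 10 mM sodium phosphate pH 7.0 with 2 mM DTT. At least five inhibitor concentrations (20–80% inhibition), each tested at least in triplicate. IC50 from one-site competition nonlinear fit; 95% CL.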

Consider `O=C1S/C(=C\c2cccc3ccccc23)C(=O)N1CC(=O)C(F)(F)F`, for which the inhibition in assay [1] turned out to be 52%. Turning to `O=C1S/C(=C\c2ccc(OCc3ccccc3)cc2)C(=O)N1CC(=O)C(F)(F)F`, the IC50 in assay [2] is > 9 µM. On the same count and under the same terms, for `O=C1S/C(=C\c2ccc(Oc3ccccc3)cc2)C(=O)N1CC(=O)C(F)(F)F` the value was 8.3 µM.

In the case of `O=C1S/C(=C\c2cccc(Oc3ccccc3)c2)C(=O)N1CC(=O)C(F)(F)F`, the inhibition in assay [1] was 64%. In the case of `COc1cccc(/C=C2\SC(=O)N(CC(=O)C(F)(F)F)C2=O)c1`, the IC50 in assay [2] was 23.3 µM.

For the compound `O=C1S/C(=C\c2cccc(O)c2)C(=O)N1CC(=O)C(F)(F)F`, the midpoint of inhibition in assay [2], the IC50, lay at 12.3 µM. As for `O=C1S/C(=C\c2ccc3ccccc3c2)C(=O)N1CC(O)(O)C(F)(F)F`, the inhibition in assay [1] was 59%. For `COc1ccc(/C=C2\SC(=O)N(CC(=O)C(F)(F)F)C2=O)cc1`, the IC50 in assay [2] was 17.4 µM. Still for that read-out and setting: the value for `O=C1S/C(=C\c2ccc(Oc3ccccc3)cc2)C(=O)N1CC(O)(O)C(F)(F)F` was 8.3 µM.

`O=C1S/C(=C\c2ccc(-c3ccccc3)cc2)C(=O)N1CC(O)(O)C(F)(F)F` registered an inhibition in assay [1] of 45%. On to `O=C1S/C(=C\c2cccc(Oc3ccccc3)c2)C(=O)N1CC(O)(O)C(F)(F)F`, for which the inhibition in assay [1] amounted to 64%. For `O=C1S/C(=C\c2cccc(O)c2)C(=O)N1CC(O)(O)C(F)(F)F`, in assay [2], the IC50 came out at 12.3 µM. The compound `O=C1S/C(=C\c2ccc(-c3ccccc3)cc2)C(=O)N1CC(=O)C(F)(F)F` came in with an inhibition in assay [1] of 45%. Still for that read-out and setting: the value for `O=C1S/C(=C\c2ccc3ccccc3c2)C(=O)N1CC(=O)C(F)(F)F` was 59%. Consider `O=C1S/C(=C\c2ccc(O)cc2)C(=O)N1CC(O)(O)C(F)(F)F`, for which the midpoint of inhibition in assay [2], the IC50, lay at 3 µM.

Regarding `COc1cccc(/C=C2\SC(=O)N(CC(O)(O)C(F)(F)F)C2=O)c1`, the IC50 in assay [2] worked out at 23.3 µM. Same read-out and setting: the value for `O=C1S/C(=C\c2ccc(OCc3ccccc3)cc2)C(=O)N1CC(O)(O)C(F)(F)F` was > 9 µM. On the same count and under the same terms, for `O=C1S/C(=C\c2ccc(O)cc2)C(=O)N1CC(=O)C(F)(F)F` the value was 3 µM. Consider `O=C1S/C(=C\c2cccc3ccccc23)C(=O)N1CC(O)(O)C(F)(F)F`, for which the inhibition in assay [1] amounted to 52%.

Compound `COc1ccc(/C=C2\SC(=O)N(CC(O)(O)C(F)(F)F)C2=O)cc1` showed an IC50 in assay [2] of 17.4 µM.
